IC50 and Activity data for 40 molecules are collected here from ChEMBL document CHEMBL1147798, “Novel bis(1H-indol-2-yl)methanones as potent inhibitors of FLT3 and platelet-derived growth factor receptor tyrosine kinase” (J Med Chem, 2006).

The source made the active and inactive calls. The rule behind the calls is not given here.

Experiment [1] has as its target Tyrosine-protein kinase ABL1 (Homo sapiens, UniProt P00519). As to the kind of experiment: Inhibition of recombinant Abl. In outline: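 0.5 µg GST-c-Abl catalytic domain preincubated 10 min on ice with inhibitor (DMSO stock) in 50 mM Tris-HCl pH 7.5, 10 mM MgCl₂, 10 µM orthovanadate, 1 mM DTT; [³²Pγ]ATP, final ATP 111 nM, 30 °C 30 min; SDS-PAGE; autophosphorylation radioactivity normalized to Coomassie-stained protein.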

For a further experiment, the target named is Bcr/Abl fusion protein (Homo sapiens, UniProt P00519). In words: Inhibition of oncogenic Bcr-Abl kinase in K562 cells. It is filed as cell-based. An outline of the steps:
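K562 cells, 2 × 10⁶ in 1 mL serum-free RPMI1640, inhibitor or 1% DMSO at 37 °C for 2 h; lysates immunoblotted with anti-pAbl and anti-Abl to gauge Bcr-Abl autophosphorylation.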

Experiment [2] deals with Platelet-derived growth factor receptor (Mus musculus, UniProt P05622+P26618). As to the kind of experiment: Inhibition of endogenous PDGFR in Swiss3T3 fibroblasts.
Experiment [3] concerns the target Platelet-derived growth factor receptor beta (Homo sapiens, UniProt P09619). As to the kind of experiment: Inhibition of human PDGFR beta.
In experiment [4] the target is T1, Receptor-type tyrosine-protein kinase FLT3 (Homo sapiens, UniProt P36888).
T1 sequence (P36888 whole entry): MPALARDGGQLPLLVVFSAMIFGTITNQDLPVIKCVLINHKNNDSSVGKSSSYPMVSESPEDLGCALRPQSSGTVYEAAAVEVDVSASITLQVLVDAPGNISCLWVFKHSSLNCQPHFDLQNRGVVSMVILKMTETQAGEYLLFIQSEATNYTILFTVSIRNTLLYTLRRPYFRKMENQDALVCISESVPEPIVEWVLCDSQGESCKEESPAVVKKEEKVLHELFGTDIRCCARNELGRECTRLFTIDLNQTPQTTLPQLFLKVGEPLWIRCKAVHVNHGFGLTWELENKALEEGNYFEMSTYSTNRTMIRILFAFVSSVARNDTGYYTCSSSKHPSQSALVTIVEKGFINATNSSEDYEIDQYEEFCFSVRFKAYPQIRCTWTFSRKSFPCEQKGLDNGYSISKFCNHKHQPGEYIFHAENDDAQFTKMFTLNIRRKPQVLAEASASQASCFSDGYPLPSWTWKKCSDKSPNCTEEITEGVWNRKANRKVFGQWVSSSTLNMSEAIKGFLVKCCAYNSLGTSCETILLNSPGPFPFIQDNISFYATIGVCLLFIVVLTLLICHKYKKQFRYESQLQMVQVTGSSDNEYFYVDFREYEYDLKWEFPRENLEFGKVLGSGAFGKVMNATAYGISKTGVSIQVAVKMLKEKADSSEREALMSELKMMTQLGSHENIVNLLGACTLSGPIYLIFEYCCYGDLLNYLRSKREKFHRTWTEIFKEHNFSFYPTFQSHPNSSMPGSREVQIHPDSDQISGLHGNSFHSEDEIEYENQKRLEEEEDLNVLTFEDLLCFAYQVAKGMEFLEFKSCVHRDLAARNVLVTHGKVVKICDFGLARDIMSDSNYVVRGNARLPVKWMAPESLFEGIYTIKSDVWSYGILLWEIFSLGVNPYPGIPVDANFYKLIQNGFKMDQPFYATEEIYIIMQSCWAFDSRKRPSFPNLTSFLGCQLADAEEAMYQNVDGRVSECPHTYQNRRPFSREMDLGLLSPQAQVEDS
As to the kind of experiment: Inhibition of endogenous FLT3 in EOL1 cells. In kind it is cell-based.

Experiment [5] concerns the target T1, Receptor-type tyrosine-protein kinase FLT3. As to the kind of experiment: Inhibition of human FLT3.
In experiment [6] the target is Mast/stem cell growth factor receptor Kit (Homo sapiens) (UniProt P10721). As to the kind of experiment: Inhibition of DNA synthesis in IL3 dependent FDC-P1 cells expressing KIT D814V mutant. In kind it is functional, cell-based. An outline of the steps:
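Parental FDC-P1 cells or FDC-P1 lines expressing KIT variants treated 42 h with compound, with or without IL-3 or stem cell factor; DNA synthesis measured as [³H]thymidine incorporation.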

Sequence of Platelet-derived growth factor receptor beta (P09619 whole entry): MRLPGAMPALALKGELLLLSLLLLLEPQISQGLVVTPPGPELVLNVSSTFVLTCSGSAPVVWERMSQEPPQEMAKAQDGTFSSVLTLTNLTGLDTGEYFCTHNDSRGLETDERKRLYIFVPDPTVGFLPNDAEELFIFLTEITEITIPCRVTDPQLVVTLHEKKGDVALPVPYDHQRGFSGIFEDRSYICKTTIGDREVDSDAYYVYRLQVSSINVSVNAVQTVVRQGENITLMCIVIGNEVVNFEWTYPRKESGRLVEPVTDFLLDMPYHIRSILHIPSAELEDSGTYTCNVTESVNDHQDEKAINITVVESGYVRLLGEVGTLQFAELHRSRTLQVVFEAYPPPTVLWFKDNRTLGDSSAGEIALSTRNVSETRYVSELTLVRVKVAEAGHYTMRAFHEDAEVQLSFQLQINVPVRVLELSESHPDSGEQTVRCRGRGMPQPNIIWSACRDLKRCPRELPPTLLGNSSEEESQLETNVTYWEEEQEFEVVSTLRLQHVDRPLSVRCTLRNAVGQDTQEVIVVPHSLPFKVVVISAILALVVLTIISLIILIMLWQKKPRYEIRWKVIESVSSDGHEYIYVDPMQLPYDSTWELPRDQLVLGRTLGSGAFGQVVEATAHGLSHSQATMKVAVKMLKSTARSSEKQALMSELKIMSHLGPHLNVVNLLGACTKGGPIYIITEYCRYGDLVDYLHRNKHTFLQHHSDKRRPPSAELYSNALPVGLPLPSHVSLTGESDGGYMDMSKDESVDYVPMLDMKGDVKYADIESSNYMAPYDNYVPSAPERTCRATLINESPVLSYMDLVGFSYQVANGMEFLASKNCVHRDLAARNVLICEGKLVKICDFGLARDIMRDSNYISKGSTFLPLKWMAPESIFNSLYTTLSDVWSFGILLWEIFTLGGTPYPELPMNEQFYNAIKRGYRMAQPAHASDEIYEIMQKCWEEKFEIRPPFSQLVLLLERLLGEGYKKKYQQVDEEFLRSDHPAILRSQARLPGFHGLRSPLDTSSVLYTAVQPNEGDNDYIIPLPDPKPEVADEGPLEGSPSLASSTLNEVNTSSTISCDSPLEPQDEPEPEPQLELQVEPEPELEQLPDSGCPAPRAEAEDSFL
Sequence of Mast/stem cell growth factor receptor Kit (Homo sapiens) (P10721 whole entry): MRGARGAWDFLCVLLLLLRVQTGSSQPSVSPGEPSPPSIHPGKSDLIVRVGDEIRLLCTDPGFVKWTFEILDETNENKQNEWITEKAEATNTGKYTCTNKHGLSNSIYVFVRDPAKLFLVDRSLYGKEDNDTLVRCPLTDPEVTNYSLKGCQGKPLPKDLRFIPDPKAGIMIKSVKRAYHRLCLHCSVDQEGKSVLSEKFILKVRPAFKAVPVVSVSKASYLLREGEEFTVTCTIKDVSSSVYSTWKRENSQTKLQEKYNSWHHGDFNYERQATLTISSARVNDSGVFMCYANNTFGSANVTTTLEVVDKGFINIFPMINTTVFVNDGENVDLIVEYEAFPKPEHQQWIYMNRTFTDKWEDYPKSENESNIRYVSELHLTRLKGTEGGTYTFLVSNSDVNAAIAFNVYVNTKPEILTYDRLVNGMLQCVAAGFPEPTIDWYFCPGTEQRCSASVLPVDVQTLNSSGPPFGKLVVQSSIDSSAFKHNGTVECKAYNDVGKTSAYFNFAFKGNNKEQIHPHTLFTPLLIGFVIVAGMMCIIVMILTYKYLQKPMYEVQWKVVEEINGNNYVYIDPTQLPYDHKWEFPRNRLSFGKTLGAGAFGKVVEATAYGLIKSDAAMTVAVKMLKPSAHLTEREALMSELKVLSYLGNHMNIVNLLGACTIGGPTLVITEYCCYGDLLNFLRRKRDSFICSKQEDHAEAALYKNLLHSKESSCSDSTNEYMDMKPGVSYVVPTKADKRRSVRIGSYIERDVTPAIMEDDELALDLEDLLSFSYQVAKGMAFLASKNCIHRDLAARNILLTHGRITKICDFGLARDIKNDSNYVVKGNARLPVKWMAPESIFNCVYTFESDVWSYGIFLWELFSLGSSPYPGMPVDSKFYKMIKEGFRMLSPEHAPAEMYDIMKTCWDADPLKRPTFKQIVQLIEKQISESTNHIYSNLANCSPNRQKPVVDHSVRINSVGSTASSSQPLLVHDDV
Sequence of Bcr/Abl fusion protein (P00519 whole entry, the tested form may be a part): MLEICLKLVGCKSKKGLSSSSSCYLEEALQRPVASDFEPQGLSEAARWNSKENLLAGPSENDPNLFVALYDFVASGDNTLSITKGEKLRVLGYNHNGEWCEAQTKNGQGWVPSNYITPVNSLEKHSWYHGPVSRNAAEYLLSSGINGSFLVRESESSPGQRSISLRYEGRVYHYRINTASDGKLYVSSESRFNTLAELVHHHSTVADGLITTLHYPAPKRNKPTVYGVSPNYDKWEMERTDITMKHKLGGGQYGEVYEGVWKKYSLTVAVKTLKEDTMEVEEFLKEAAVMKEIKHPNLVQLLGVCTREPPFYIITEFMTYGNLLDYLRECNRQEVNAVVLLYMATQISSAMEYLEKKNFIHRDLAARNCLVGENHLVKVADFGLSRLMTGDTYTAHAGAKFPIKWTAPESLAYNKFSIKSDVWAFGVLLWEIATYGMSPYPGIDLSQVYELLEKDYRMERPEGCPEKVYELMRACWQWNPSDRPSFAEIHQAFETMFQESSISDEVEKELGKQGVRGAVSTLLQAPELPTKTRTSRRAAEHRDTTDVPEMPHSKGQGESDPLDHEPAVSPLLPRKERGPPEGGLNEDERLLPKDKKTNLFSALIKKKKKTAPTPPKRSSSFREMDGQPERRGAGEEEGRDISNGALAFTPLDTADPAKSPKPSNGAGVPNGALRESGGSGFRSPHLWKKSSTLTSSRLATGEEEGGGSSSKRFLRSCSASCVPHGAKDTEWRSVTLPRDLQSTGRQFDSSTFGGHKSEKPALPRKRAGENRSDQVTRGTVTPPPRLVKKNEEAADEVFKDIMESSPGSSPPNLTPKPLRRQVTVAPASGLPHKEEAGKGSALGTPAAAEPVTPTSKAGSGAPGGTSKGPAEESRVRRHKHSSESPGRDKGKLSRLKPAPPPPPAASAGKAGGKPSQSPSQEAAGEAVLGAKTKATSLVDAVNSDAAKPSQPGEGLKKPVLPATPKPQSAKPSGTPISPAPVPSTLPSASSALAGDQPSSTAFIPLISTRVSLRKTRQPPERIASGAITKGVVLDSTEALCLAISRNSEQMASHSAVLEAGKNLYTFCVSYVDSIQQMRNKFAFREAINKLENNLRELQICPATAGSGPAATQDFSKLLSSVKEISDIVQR
Sequence of Bcr/Abl fusion protein (P11274 whole entry, further chain, the tested form may be a part): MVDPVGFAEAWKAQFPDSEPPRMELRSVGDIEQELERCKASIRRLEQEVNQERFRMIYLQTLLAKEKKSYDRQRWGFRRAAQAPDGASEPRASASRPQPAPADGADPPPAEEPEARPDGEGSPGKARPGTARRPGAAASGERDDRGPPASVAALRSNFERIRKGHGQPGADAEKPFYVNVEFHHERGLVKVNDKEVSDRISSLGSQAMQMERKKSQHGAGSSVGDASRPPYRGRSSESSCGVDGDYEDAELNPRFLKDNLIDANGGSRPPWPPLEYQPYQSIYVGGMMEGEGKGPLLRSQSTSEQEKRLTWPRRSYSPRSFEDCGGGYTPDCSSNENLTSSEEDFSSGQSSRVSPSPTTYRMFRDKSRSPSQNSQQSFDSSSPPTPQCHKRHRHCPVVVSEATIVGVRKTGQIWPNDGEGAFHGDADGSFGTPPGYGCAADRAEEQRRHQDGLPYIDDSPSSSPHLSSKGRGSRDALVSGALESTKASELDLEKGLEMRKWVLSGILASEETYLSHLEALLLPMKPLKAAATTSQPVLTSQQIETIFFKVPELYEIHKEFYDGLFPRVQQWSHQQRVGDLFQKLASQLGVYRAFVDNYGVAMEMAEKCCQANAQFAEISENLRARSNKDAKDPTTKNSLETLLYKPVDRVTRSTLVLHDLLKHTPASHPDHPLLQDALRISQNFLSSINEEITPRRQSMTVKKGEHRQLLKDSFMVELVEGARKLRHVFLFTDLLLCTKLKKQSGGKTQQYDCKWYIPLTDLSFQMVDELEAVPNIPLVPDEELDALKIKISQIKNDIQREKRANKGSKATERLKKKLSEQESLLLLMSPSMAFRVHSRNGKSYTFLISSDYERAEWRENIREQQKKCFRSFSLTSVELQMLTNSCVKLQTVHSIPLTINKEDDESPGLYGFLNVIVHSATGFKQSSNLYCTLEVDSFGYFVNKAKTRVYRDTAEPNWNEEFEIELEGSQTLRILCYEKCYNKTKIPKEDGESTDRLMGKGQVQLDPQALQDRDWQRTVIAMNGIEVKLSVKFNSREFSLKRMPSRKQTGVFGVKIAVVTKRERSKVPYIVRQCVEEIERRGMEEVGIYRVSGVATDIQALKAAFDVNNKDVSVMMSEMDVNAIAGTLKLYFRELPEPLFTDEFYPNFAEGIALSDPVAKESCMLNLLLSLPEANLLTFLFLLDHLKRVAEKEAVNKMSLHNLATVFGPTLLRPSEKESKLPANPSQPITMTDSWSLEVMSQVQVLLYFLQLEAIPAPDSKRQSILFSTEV
Sequence of Tyrosine-protein kinase ABL1 (P00519 whole entry, the tested form may be a part): as the sequence (P00519 whole entry, the tested form may be a part) above

For orientation: IC50 means the concentration at which inhibition is half-maximal. As for `O=C(c1cc2cc(O)ccc2[nH]1)c1cc2cc(O)ccc2[nH]1`, the half-maximal inhibitory concentration (IC50) in experiment [1] turned out to be 1300 nM; at Bcr/Abl fusion protein, 4200 nM; in experiment [2] it was 300 nM; in experiment [3], 171 nM; in experiment [4], 40 nM; in experiment [5], 33 nM.

With `O=C(c1cc2cc(O)ccc2[nH]1)c1cc2ccc(F)cc2[nH]1`, in experiment [2], 590 nM corresponded to half-maximal inhibition (IC50).

Take `Cc1cccc2[nH]c(C(=O)c3cc4cc(F)ccc4[nH]3)cc12`: in experiment [2], the IC50 amounted to 1200 nM.

Consider `O=C(c1cc2ccccc2[nH]1)c1cc2cc(F)ccc2[nH]1`, for which, in experiment [2], the concentration for half-maximal inhibition (IC50) came out at 760 nM.

`COc1ccc2[nH]c(C(=O)c3cc4cc(F)ccc4[nH]3)cc2c1` returned an IC50 in experiment [2] of 400 nM.

On to `O=C(c1cc2ccccc2[nH]1)c1cc2cc(O)ccc2[nH]1`, for which the IC50 in experiment [2] was determined as 200 nM; in experiment [4] it was 570 nM.

`COc1cccc2[nH]c(C(=O)c3cc4cc(O)ccc4[nH]3)cc12` had a 50% inhibitory concentration (IC50) in experiment [2] of 960 nM.

On to `COc1ccc2[nH]c(C(=O)c3cc4ccc(Cl)cc4[nH]3)cc2c1`, for which the values for the half-maximal inhibitory concentration (IC50) in experiment [2] and in experiment [3] were 200 nM and 55 nM, respectively.

Consider `O=C(c1cc2cc(O)ccc2[nH]1)c1cc2cccc(F)c2[nH]1`, for which the figures for the half-inhibitory concentration (IC50) in experiment [2] and in experiment [4] were 4800 nM and more than 30000 nM, respectively.

In experiment [2], `COc1ccc2[nH]c(C(=O)c3cc4ccc(F)cc4[nH]3)cc2c1` came in with an IC50 of 840 nM.

`COc1ccc2cc(C(=O)c3cc4cc(OCCN5CCCCC5)ccc4[nH]3)[nH]c2c1` returned a concentration for half-maximal inhibition (IC50) in experiment [2] of 1000 nM.

For the molecule `COc1cccc2[nH]c(C(=O)c3cc4ccccc4[nH]3)cc12`, in experiment [2], it took 1500 nM to reach half-maximal inhibition (IC50).

The molecule `COc1ccc2[nH]c(C(=O)c3cc4cc(C)ccc4[nH]3)cc2c1` returned an IC50 in experiment [2] of more than 30000 nM.

Regarding `COc1ccc2[nH]c(Cc3cc4cc(F)ccc4[nH]3)cc2c1`, the concentration for half-maximal inhibition (IC50) in experiment [2] and in experiment [4] was more than 30000 nM throughout.

In experiment [2], `COc1ccc2cc(C(=O)c3cc4cc(OCc5ccccc5)ccc4[nH]3)[nH]c2c1` returned an IC50 of more than 30000 nM.

The molecule `CCc1cccc2cc(C(=O)c3cc4cc(O)ccc4[nH]3)[nH]c12` gave an IC50 in experiment [2] of 4400 nM.

Turning to `Cc1cccc2[nH]c(C(=O)c3cc4cc(OCCN5CCCCC5)ccc4[nH]3)cc12`, the 50% inhibitory concentration (IC50) in experiment [2] was 10000 nM; in experiment [3], 1200 nM.

`O=C(c1cc2cc(F)ccc2[nH]1)c1cc2cc(OCCN3CCCCC3)ccc2[nH]1` came in with an IC50 in experiment [2] of 500 nM.

In turn, `COc1ccc2cc(C(=O)c3cc4cc(O)ccc4[nH]3)[nH]c2c1` returned an IC50 in experiment [2] of 650 nM.

`COc1ccc2[nH]c(C(=O)c3cc4cc(Cl)ccc4[nH]3)cc2c1` yielded a concentration for half-maximal inhibition (IC50) in experiment [2] of 2500 nM.

`Cc1ccc2cc(C(=O)c3cc4cc(O)ccc4[nH]3)[nH]c2c1` yielded an IC50 in experiment [2] of 580 nM.

In turn, `Cc1ccc2[nH]c(C(=O)c3cc4cc(O)ccc4[nH]3)cc2c1` displayed an IC50 in experiment [2] of 3500 nM.

On to `O=C(c1cc2cc(F)ccc2[nH]1)c1cc2cc(OCc3ccccc3)ccc2[nH]1`, for which the IC50 in experiment [2] was 5800 nM; in experiment [4], more than 30000 nM.

As to `O=C(c1cc2cc(O)ccc2[nH]1)c1cc2c(F)cccc2[nH]1`, the IC50 in experiment [2] was 620 nM.

With `Cc1cccc2[nH]c(C(=O)c3cc4cc(O)ccc4[nH]3)cc12`, the IC50 in experiment [2] came out at 960 nM; in experiment [3], 458 nM. Moreover, the outcome in experiment [6] was inactive.

As to `Cc1cc2ncc(-c3ccccc3)nc2cc1C` [AG1295], the IC50 was 5400 nM in experiment [2] and 1100 nM in experiment [4].

Regarding `COc1ccc2[nH]c(Cc3cc4ccccc4[nH]3)cc2c1`, the IC50 in experiment [2] and in experiment [4] was more than 30000 nM in each case.

On to `COc1ccc2[nH]c(C(=O)c3cc4cccc(Cl)c4[nH]3)cc2c1`, for which the IC50 in experiment [2] and in experiment [4] was more than 30000 nM each time.

In turn, `COc1ccc2[nH]c(C(=O)c3cc4cc(Br)ccc4[nH]3)cc2c1` returned an IC50 in experiment [2] of 8500 nM.

`O=C(c1cc2cc(O)ccc2[nH]1)c1cc2cc(F)ccc2[nH]1` had a concentration for half-maximal inhibition (IC50) in experiment [2] of 730 nM.

Take `O=C(c1cc2cc(O)ccc2[nH]1)c1cc2c(Br)cccc2[nH]1`: the concentration for half-maximal inhibition (IC50) in experiment [2] stood at 6100 nM.

In experiment [2], `O=C(c1cc2cc(O)ccc2[nH]1)c1cc2c(Cl)cccc2[nH]1` came in with an IC50 of 500 nM.

`COc1ccc2[nH]c(C(=O)c3cc4c(F)cccc4[nH]3)cc2c1` registered a concentration for half-maximal inhibition (IC50) in experiment [2] of 8100 nM.

Regarding `COc1ccc2[nH]c(C(=O)c3cc4c(C)cccc4[nH]3)cc2c1`, in experiment [2], the half-inhibitory concentration (IC50) came out at 4030 nM.

In experiment [2], `O=C(c1cc2ccccc2[nH]1)c1cc2cc(Oc3ccccc3)ccc2[nH]1` had an IC50 of 10000 nM.

In experiment [2], `O=C(c1cc2ccccc2[nH]1)c1cc2ccccc2[nH]1` yielded an IC50 of 1000 nM.

`COc1ccc2cc(C(=O)c3cc4cc(OCCN(C)C)ccc4[nH]3)[nH]c2c1` yielded an IC50 in experiment [2] of 2800 nM.

For the molecule `COc1ccc2[nH]c(C(=O)c3cc4c(Cl)cccc4[nH]3)cc2c1`, the IC50 in experiment [2] is more than 30000 nM.

On to `COc1ccc2[nH]c(C(=O)c3cc4ccc(C)cc4[nH]3)cc2c1`, for which the half-inhibitory concentration (IC50) in experiment [2] is 510 nM.

Regarding `COc1cccc2cc(C(=O)c3cc4cc(O)ccc4[nH]3)[nH]c12`, the IC50 in experiment [2] came out at 2900 nM.
